# Results gathered from unrelated publications.
# Each line is one published result; the experiments were not run side by side.
SMILES,target or system,assay,test system,setting,endpoint,result
Nc1ccc(/C=C/C(=O)N2CCc3c(oc4c(-c5ccc(F)cc5)cc(-c5ccc(C(=O)N6C[C@@H]7[C@H](C6)C7(F)F)nn5)cc34)C2)cn1,ASPC1,"cell growth or viability, CCK-8",,72 h,IC50,0.26 µM
C=CC(=O)N1CCN(c2nc(=O)n(-c3c(C)ccnc3C(C)C)c3nc(-c4c(O)cccc4F)c(F)cc23)[C@@H](C)C1,ASPC1,"cell growth or viability, ATP luminescence",,,IC50,> 10 µM
Cc1nn(-c2ccccc2)c2c1C(c1cncs1)N(C(=O)c1ccncc1)N2 (centres unmarked),Cryptococcus neoformans,microbial growth,,clinical isolate,MIC,64 µg/mL
C[C@@H]1[C@H](O)[C@@H](C)/C=C/C=C/C=C/C=C/C=C/C=C/C=C/[C@H](O[C@@H]2O[C@H](C)[C@@H](O)[C@H](N)[C@@H]2O)C[C@@H]2O[C@](O)(C[C@@H](O)C[C@@H](O)[C@H](O)CC[C@@H](O)C[C@@H](O)CC(=O)O[C@H]1C)C[C@H](O)[C@H]2C(=O)O,Nakaseomyces glabratus,"microbial growth, broth dilution",ATCC2001,24 h,MIC,4 µg/mL
Cc1nn(-c2ccccc2)c2c1C(c1ccc([N+](=O)[O-])cc1)N(C(=O)c1ccncc1)N2 (centres unmarked),Cryptococcus neoformans,microbial growth,,clinical isolate,MIC,64 µg/mL
CO[C@]12C[C@@H](COC(=O)c3cncc(Br)c3)CN(C)[C@@H]1Cc1cn(C)c3cccc2c13,CNE-2,"cell growth or viability, MTT",,48 h,IC50,12.9 µM
CC(C)=CCC/C(C)=C/CO,Cryptococcus neoformans,"microbial killing, broth dilution",,clinical isolate,MFC,800 µg/mL
C=C(F)C(=O)N1CCN(c2nc(OC[C@@H]3CCCN3C)nc3c2CCN(c2cccc4cccc(Cl)c24)C3)C[C@@H]1CC#N,NCI-H358,"cell growth or viability, ATP luminescence",,3D culture,IC50,0.00385 µM
Cc1nn(-c2ccccc2)c2c1C(c1c[nH]c3ccccc13)N(C(=O)c1ccncc1)N2 (centres unmarked),Cryptococcus neoformans,microbial growth,,clinical isolate,MIC,4 µg/mL
C=CCc1ccc(O)c(OC)c1,Cryptococcus neoformans,"microbial killing, broth dilution",,clinical isolate,MFC,400 µg/mL
COC1=CC(=O)c2ccccc2C1=O,Nakaseomyces glabratus,"microbial growth, broth dilution",ATCC2001,24 h,MIC,25 µg/mL
O=C(O)c1cn(C2CC2)c2cc(N3CCNCC3)c(F)cc2c1=O,Bacillus subtilis,microbial growth,ATCC6051,,MIC,2 µM
Clc1ccccc1C(c1ccccc1)(c1ccccc1)n1ccnc1,Cryptococcus neoformans,microbial growth,,clinical isolate,MIC,4 µg/mL
C=CC(=O)NC1CCN(c2ncc3ncnc(Nc4ccc(Oc5ccc6c(c5)ncn6C)c(C)c4)c3n2)CC1,LUDLU-1,cell growth or viability,,,EC50,6.21 µM
